Assay results published in ChEMBL document CHEMBL1155804, “Brominated diterpenes with antibacterial activity from the red alga Sphaerococcus coronopifolius” (2008).
Converted amounts (≈) assume the structure as drawn.

Legend:
Format in all cases: functional
Staphylococcus aureus [1] = assay: Antibacterial activity against epidemic methicillin-resistant Staphylococcus aureus 16 expressing mecA after 18 hrs by MTT assay
How it was run: (§1)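 Broth microdilution MIC in Mueller-Hinton broth supplemented to 20 mg/L Ca2+ and 10 mg/L Mg2+. Overnight cultures were adjusted in 0.9% saline to 5 × 10^5 cfu against a McFarland standard, and the sample was serially diluted in broth. Plates included growth, sterile and 3.125% DMSO controls and were incubated 18 h at 37 °C. MICs were determined in duplicate.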

Staphylococcus aureus [2] = assay: Antibacterial activity against epidemic methicillin-resistant Staphylococcus aureus 15 after 18 hrs by MTT assay; how it was run: as §1
Staphylococcus aureus [3] = assay: Antibacterial activity against Staphylococcus aureus 1199B overexpressing NorA efflux pump after 18 hrs by MTT assay; how it was run: as §1
Staphylococcus aureus [4] = assay: Antibacterial activity against Staphylococcus aureus ATCC 25923 after 18 hrs by MTT assay; conditions: ATCC 25923, 18 h; how it was run: as §1
Staphylococcus aureus [5] = assay: Antibacterial activity against methicillin-resistant Staphylococcus aureus XU212 expressing TetK efflux pump after 18 hrs by MTT assay; conditions: XU212, 18 h; how it was run: as §1
Staphylococcus aureus [6] = assay: Antibacterial activity against Staphylococcus aureus […] expressing MsrA macrolide efflux pump after 18 hrs by MTT assay; how it was run: as §1

Compound | MIC (Staphylococcus aureus [1]) | MIC (Staphylococcus aureus [2]) | MIC (Staphylococcus aureus [3]) | MIC (Staphylococcus aureus [4]) | MIC (Staphylococcus aureus [5]) | MIC (Staphylococcus aureus [6])
CCn1cc(C(=O)O)c(=O)c2cc(F)c(N3CCNCC3)cc21 [NORFLOXACIN] | 128 µg/mL (≈ 401 µM) | 0.5 µg/mL (≈ 1.57 µM) | 32 µg/mL (≈ 100 µM) | 0.5 µg/mL (≈ 1.57 µM) | 8 µg/mL (≈ 25.1 µM) | 1 µg/mL (≈ 3.13 µM)
CC(C)[C@@H]1CC[C@H](O)[C@H]2[C@H]3[C@](C)(CC[C@@]21CBr)[C@@H](Br)CC[C@]3(C)O | 1 µg/mL (≈ 2.14 µM) | 2 µg/mL (≈ 4.29 µM) | 1 µg/mL (≈ 2.14 µM) | 2 µg/mL (≈ 4.29 µM) | 2 µg/mL (≈ 4.29 µM) | 2 µg/mL (≈ 4.29 µM)
CC(C)[C@@H]1C[C@H](OO)C=C2[C@@H]3[C@](C)(O)[C@H](O)C[C@H](Br)[C@@]3(C)CC[C@@]21CBr | 16 µg/mL (≈ 32.2 µM) | 16 µg/mL (≈ 32.2 µM) | 16 µg/mL (≈ 32.2 µM) | 32 µg/mL (≈ 64.5 µM) | 16 µg/mL (≈ 32.2 µM) | 16 µg/mL (≈ 32.2 µM)
CC(C)[C@@H]1C[C@H](OO)C=C2[C@@H]3[C@](C)(O)[C@@H](O)C[C@H](Br)[C@@]3(C)CC[C@@]21CBr | 16 µg/mL (≈ 32.2 µM) | 16 µg/mL (≈ 32.2 µM) | 16 µg/mL (≈ 32.2 µM) | 32 µg/mL (≈ 64.5 µM) | 16 µg/mL (≈ 32.2 µM) | 16 µg/mL (≈ 32.2 µM)
CC(C)[C@@H]1CC[C@H](O)[C@H]2[C@H]3[C@](C)(CC[C@@]21CBr)[C@@H](Br)CC(=O)[C@]3(C)O | 64 µg/mL (≈ 133 µM) | 128 µg/mL (≈ 267 µM) | 32 µg/mL (≈ 66.6 µM) | 32 µg/mL (≈ 66.6 µM) | 32 µg/mL (≈ 66.6 µM) | 32 µg/mL (≈ 66.6 µM)
CC(C)[C@@H]1C[C@H](O)C=C2[C@H]3[C@](C)(CC[C@@]21CBr)[C@@H](Br)CC[C@@]3(C)O | 16 µg/mL (≈ 34.5 µM) | 16 µg/mL (≈ 34.5 µM) | 16 µg/mL (≈ 34.5 µM) | 16 µg/mL (≈ 34.5 µM) | 16 µg/mL (≈ 34.5 µM) | 16 µg/mL (≈ 34.5 µM)
CC(C)[C@@H]1CC[C@H](O)[C@H]2[C@H]3[C@@](C)(C=CC(=O)[C@]3(C)O)CC[C@@]21CBr | 0.25 µg/mL (≈ 0.626 µM) | 0.5 µg/mL (≈ 1.25 µM) | 0.5 µg/mL (≈ 1.25 µM) | 0.5 µg/mL (≈ 1.25 µM) | 1 µg/mL (≈ 2.5 µM) | 1 µg/mL (≈ 2.5 µM)
